Laboratory results published in ChEMBL document CHEMBL1921756, “Tyrphostin-like compounds with ubiquitin modulatory activity as possible therapeutic agents for multiple myeloma” (Bioorg Med Chem, 2011).

What was measured:
[1] = Antitumor activity against human MM1 cells after 24 to 72 hrs by MTT assay; assay type: functional, cell-based
Outline: (§1)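 Myeloma lines grown in RPMI 1640 with 10% heat-inactivated FBS and 2 mM glutamine. 20,000 cells/well were exposed to a dilution range of compound in RPMI1640/10% FBS (final DMSO ≤0.1%), with vehicle-only controls, at 37 °C for 24–72 h (typically 72 h). MTT was added for 2 h at 37 °C, then lysis buffer (20% SDS, 50% DMF, pH 4.7) for 6 h.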

[2] = Antitumor activity against human OCI-My4 cells after 24 to 72 hrs by MTT assay; assay type: functional, cell-based; outline: as §1
U-266 = test: Antitumor activity against human U266 cells after 24 to 72 hrs by MTT assay; assay type: functional, cell-based; outline: as §1
[3] = Antitumor activity against human U373MG cells after 24 to 72 hrs by MTT assay; assay type: functional, cell-based, U-373MG ATCC; conditions: U373 MG
Outline: (§2)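 Tumor cells were plated at 20,000/well and given serially diluted compound in RPMI1640 with 10% FBS (final DMSO ≤0.1%) or vehicle alone, then incubated 24–72 h at 37 °C.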

[4] = Antitumor activity against human U87MG cells after 24 to 72 hrs by MTT assay; assay type: functional, cell-based, U-87MG ATCC; conditions: U-87 MG; outline: as §2
U-87 MG = test: Ratio of AG490 IC50 to compound IC50 for human U87MG cells; assay type: functional, U-87MG ATCC
U373 MG = test: Ratio of AG490 IC50 to compound IC50 for human U373MG cells; assay type: functional, U-373MG ATCC

SMILES | IC50 [1] | IC50 [2] | IC50 (U-266) | further results
N#C/C(=C\c1cccc(Br)n1)C(=O)NCc1cccc(N)c1 | > 10000 nM | – | – | –
N#C/C(=C\c1ccc([N+](=O)[O-])cc1)C(=O)NCc1ccccc1 | 7500 nM | 12000 nM | 9000 nM | –
C[C@H](NC(=O)/C(C#N)=C/c1ccc([N+](=O)[O-])c([N+](=O)[O-])c1)c1ccccc1 | > 10000 nM | – | – | –
N#C/C(=C\c1cccc(Br)n1)C(=O)N[C@@H](CO)c1ccccc1 | 2800 nM | 3900 nM | 3500 nM | –
C[C@H](NC(=O)/C(C#N)=C/c1ccc2c(c1)OC(F)(F)O2)c1ccccc1 | > 10000 nM | – | – | –
CCCCCCc1ccc(/C=C(\C#N)C(=O)NC(c2ccccc2)C2CC2)cc1 (stereo not given) | > 10000 nM | – | – | –
CC(=O)OC[C@H](NC(=O)/C(C#N)=C/c1cccc(Br)n1)c1ccccc1 | 2600 nM | 2900 nM | 2800 nM | –
CCC[C@H](NC(=O)/C(C#N)=C/c1ccc(O)cc1)c1ccccc1 | > 10000 nM | – | – | –
CC[C@H](NC(=O)/C(C#N)=C/c1cccc(Br)n1)c1ccccc1 | 1100 nM | 1700 nM | 1400 nM | –
C[C@H](NC(=O)/C(C#N)=C/c1cccc(Br)n1)c1ccc(Br)cc1 | 1500 nM | 2000 nM | 1800 nM | –
COc1cccc([C@H](C)NC(=O)/C(C#N)=C/c2cccc(Br)n2)c1 | 2400 nM | 3100 nM | 2800 nM | –
COC(=O)C[C@H](NC(=O)/C(C#N)=C/c1cccc(Br)n1)c1ccccc1 | 3100 nM | – | 3300 nM | –
C[C@H](NC(=O)/C(C#N)=C/c1ccc2c(c1)OCCN2C)c1ccccc1 | > 10000 nM | – | – | –
N#C/C(=C\c1cccc(Br)n1)C(=O)N[C@@H](Cc1ccccc1)c1ccccc1 | 2500 nM | 2900 nM | 2700 nM | –
C[C@H](NC(=O)/C(C#N)=C/c1cccc(Br)n1)c1cccc(C(F)(F)F)c1 | 1300 nM | 1800 nM | 1600 nM | –
CCC[C@H](NC(=O)/C(C#N)=C/c1cccc(Br)n1)c1ccccc1 | 1000 nM | 1500 nM | 1300 nM | –
CCC[C@H](NC(=O)/C(C#N)=C/c1c(Cl)cccc1[N+](=O)[O-])c1ccccc1 | > 10000 nM | – | – | –
N#C/C(=C\c1cccc(Br)n1)C(=O)NC(c1ccccc1)C1CC1 (racemic) | 1100 nM | 1600 nM | 1300 nM | –
COc1ccc([C@H](C)NC(=O)/C(C#N)=C/c2cccc(Br)n2)cc1 | 1200 nM | 1800 nM | 1400 nM | –
CCC[C@H](NC(=O)/C(C#N)=C/c1cccc([N+](=O)[O-])c1)c1ccccc1 | 1730 nM | 2200 nM | 2100 nM | –
CCC[C@H](NC(=O)/C(C#N)=C/c1ccc(O)c(Br)c1)c1ccccc1 | > 10000 nM | – | – | –
N#C/C(=C\c1ccc(Cl)c([N+](=O)[O-])c1)C(=O)NC(c1ccccc1)C1CC1 (stereo not given) | 2500 nM | 2900 nM | 2800 nM | –
CCC[C@H](NC(=O)/C(C#N)=C/c1ccc(O)c([N+](=O)[O-])c1)c1ccccc1 | 8200 nM | 9700 nM | 9300 nM | –
N#C/C(=C\c1cccc(Br)n1)C(=O)NC(c1ccccc1)c1ccccc1 | 5000 nM | 6200 nM | 5800 nM | –

SMILES | IC50 [1] | IC50 [2] | IC50 (U-266) | further results
C[C@H](NC(=O)/C(C#N)=C/c1cccc(Br)n1)c1ccc(N)cc1 | > 10000 nM | – | – | –
CCC(NC(=O)/C(C#N)=C/c1ccc(-c2cccc([N+](=O)[O-])c2)o1)c1ccccc1 (stereo not given) | > 10000 nM | – | – | –
COc1cccc(CNC(=O)/C(C#N)=C/c2ccc(-c3cccc([N+](=O)[O-])c3)o2)c1 | > 10000 nM | – | – | –
N#C/C(=C\c1ccc(Cl)c([N+](=O)[O-])c1)C(=O)N[C@@H](CO)c1ccccc1 | > 10000 nM | – | – | –
N#C/C(=C\c1cccc(Br)n1)C(=O)N[C@H](c1ccccc1)C1CC1 | 1400 nM | – | – | –
Cc1ccc(CNC(=O)/C(C#N)=C/c2ccc(-c3cccc([N+](=O)[O-])c3)o2)cc1 | > 10000 nM | – | – | –
N#C/C(=C\c1ccc(-c2cccc([N+](=O)[O-])c2)o1)C(=O)NC(c1ccccc1)C1CC1 (stereo not given) | > 10000 nM | – | – | –
CCC[C@H](NC(=O)/C(C#N)=C/c1ccccc1)c1ccccc1 | 6250 nM | – | 7200 nM | –
C[C@H](NC(=O)/C(C#N)=C/c1cccc(Br)n1)c1ccc(Cl)cc1 | 1600 nM | 2300 nM | 2000 nM | –
Cc1ccc(CNC(=O)/C(C#N)=C/c2ccc(-c3cccc([N+](=O)[O-])c3)o2)o1 | > 10000 nM | – | – | –
N#C/C(=C\c1cccc(Br)n1)C(=O)N[C@@H]1CCc2ccccc21 | 2000 nM | – | 2500 nM | –
N#C/C(=C\c1ccc(N2CCCCC2)cc1)C(=O)NC(c1ccccc1)C1CC1 (stereo not given) | > 10000 nM | – | > 10000 nM | –
N#C/C(=C\c1cccc(Br)n1)C(=O)N[C@@H]1CCCc2ccccc21 | 1500 nM | – | 1900 nM | –
N#C/C(=C\c1ccc(-c2cccc([N+](=O)[O-])c2)o1)C(=O)NCc1ccccc1Cl | > 10000 nM | – | – | –
CCC[C@H](NC(=O)/C(C#N)=C/c1ccc(Cl)c([N+](=O)[O-])c1)c1ccccc1 | 1580 nM | 1900 nM | 1800 nM | –
CCC[C@H](NC(=O)/C(C#N)=C/c1ccc([N+](=O)[O-])cc1)c1ccccc1 | 2940 nM | – | 3600 nM | –
CCC[C@H](NC(=O)/C(C#N)=C/c1ccc([N+](=O)[O-])cc1[N+](=O)[O-])c1ccccc1 | > 10000 nM | – | – | –
C[C@H](NC(=O)/C(C#N)=C/c1cccc(Br)n1)c1cc(C(F)(F)F)cc(C(F)(F)F)c1 | 1300 nM | – | 1500 nM | –
N#C/C(=C\c1ccc(O)c(O)c1)C(=O)NCc1ccccc1 | > 10000 nM | > 12500 nM | > 12500 nM | –
C[C@H](NC(=O)/C(C#N)=C/c1cccc(Br)n1)c1ccc(F)cc1 | 1200 nM | – | 1400 nM | –
C[C@H](NC(=O)/C(C#N)=C/c1cccc(Br)n1)c1ccccc1 [WP 1066] | 1200 nM | 1800 nM | 1500 nM | IC50 [3]: 3700 nM; IC50 [4]: 5600 nM; Ratio IC50 (U-87 MG): 18; Ratio IC50 (U373 MG): 8
C[C@H](NC(=O)/C(C#N)=C/c1cccc(Br)n1)c1ccccc1F | 1800 nM | 2400 nM | 2000 nM | –
N#C/C(=C\c1cccc(Br)n1)C(=O)N[C@H](c1ccccc1)C(F)(F)F | 9600 nM | – | 11100 nM | –
